Compound activity as filed in PubChem BioAssay.
Apaf1 inhib: blocks human Apaf-1 apoptosome activity; AID 489030; inhibition, % at 20 µM; reconstituted apoptosome caspase-3 activity, DEVD-Rh110 fluorescence; 330,000 tested, 0.71% active; O14727; active = inhibition of at least 40% at 20 µM;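 note: plate controls were DMSO wells for no effect and DEVD-CHO caspase inhibitor wells for full effect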
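Assay system: Apoptosome proteins | Medium: pH 7.5 Hepes buffer with CHAPS, BSA, DTT | Also added: Cytochrome c and DEVD-Rh110 substrate | Times: 30 min plus 50 min, RT | Detection: Rhodamine 110 fluorescence at Ex 480/Em 540 nm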
SENP7 inh: blocks the human protease SENP7; Q9BQF6; recombinant SENP7, Z-RLRGG-aminoluciferin luminescence, 40 min; inhibition, % at 5 µM; 330,000 tested, 1.5% active; AID 434973;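 active = inhibition above about 50% at the single test dose, limit read from the data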;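 note: plate controls were DMSO with enzyme for no effect and no enzyme buffer wells for full effect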
Target sequence (Q9BQF6 706-1050 limits assumed): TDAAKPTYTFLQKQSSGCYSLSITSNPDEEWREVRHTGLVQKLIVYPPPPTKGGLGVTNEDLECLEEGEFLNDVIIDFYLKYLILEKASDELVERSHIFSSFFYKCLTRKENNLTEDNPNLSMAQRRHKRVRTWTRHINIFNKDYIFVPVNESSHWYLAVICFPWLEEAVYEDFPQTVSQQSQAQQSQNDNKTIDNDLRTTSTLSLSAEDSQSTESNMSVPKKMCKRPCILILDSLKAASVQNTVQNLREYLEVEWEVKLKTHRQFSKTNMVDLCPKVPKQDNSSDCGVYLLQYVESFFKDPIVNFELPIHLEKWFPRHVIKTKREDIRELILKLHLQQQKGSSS
UBC13 inh: human UBC13 polyubiquitination inhibition; UBC13 polyubiquitin chain formation, TR-FRET; inhibition, % at 20 µM; P61088; 330,000 tested, 0.47% active; in the data active = inhibition above about 45%, passing the limit was not always enough
SENP8 block-1: SENP8 protease inhibition; purified SENP8, Z-RLRGG-aminoluciferin cleavage, luminescence; 330,000 tested, 1.2% active; AID 2540; inhibition, % at 10 µM; Q96LD8; in the data active = inhibition above about 50%
SENP8 block-2: inhibitors of human SENP8 protease; Q96LD8; recombinant SENP8, Nedd8 substrate fluorescence; inhibition, % at 20 µM; 360,000 tested, 0.64% active; AID 602440; in the data active = inhibition mostly above about 40%, no sharp cut-off; inactive = mostly below about 27%
SENP6 inh: blocks the human protease SENP6. Recombinant SENP6 catalytic domain, aminoluciferin luminescence. inhibition, % at 10 µM. Q9GZR1. 330,000 tested, 1.8% active;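 active = inhibition above about 50% at the single tested dose, limit read from the data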;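 note: plate controls were DMSO wells with enzyme for no effect and DMSO wells lacking enzyme for full effect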
* = called active by the depositor; i = inactive; ? = inconclusive; . = no result shown. Sampled rows, rich in hits. Any-hit rate of the full collection: about 3%.

SMILES	Apaf1 inhib	SENP7 inh	UBC13 inh	SENP8 block-1	SENP8 block-2	SENP6 inh
[O-]/[N+](=C\C=C\c1ccccc1)c1ccccc1	8	-1	0	57*	-2	73*
O=C(N/N=C/c1sc(=O)n(-c2ccccc2)c1Cl)c1ccccc1	-2	76*	0	56*	-7	83*
CCC(=O)N1CCCC(C(=O)Nc2nc3ccccc3[nH]2)CC1 (stereo not given)	.	.	.	.	10	.
O=S1(=O)CC(O)C(O)CS1 (stereo not given)	.	.	.	.	5	.
C[C@@](Cc1ccc(O)c(O)c1)(NN)C(=O)O	.	.	.	.	39*	.
CN(C)CCCN(C(=O)c1ccc(S(=O)(=O)N2CCc3ccccc3C2)cc1)c1nc2c(F)cc(F)cc2s1	35	1	24	0	26	-5
COc1cc(SC)ccc1C(=O)Nc1nc2ccccc2[nH]1	4	101*	19	96*	-278	97*
Cc1nn(C)c(C(=O)Nc2ccc3c(c2)OCO3)c1[N+](=O)[O-]	-5	-6	-4	3	12	0
Cc1nc(NC(=O)c2ccccc2)sc1-c1csc(Nc2ccc(Cl)cc2Cl)n1	-5	59*	-10	33	.	51*
O=C(Cc1cc(=O)[nH][nH]1)N/N=C/c1ccccc1Cl	77*	12	-2	-6	.	-11
CC(C)(C)n1nnnc1C(c1ccccc1)N1CCN(c2c(Cl)cncc2Cl)CC1 (stereo not given)	.	.	.	.	11	.
CCN(CC)CCNC(=O)c1ccc(NC(=O)c2cn(-c3ccccc3)nc2-c2cccs2)cc1	25	9	103*	-7	-12	-16
O=C(CCCOc1ccccc1)N1CCN(S(=O)(=O)c2ccccc2)CC1	3	1	2	7	0	4
Cc1ccc(-c2noc(CCC(=O)N3CCN(c4cccc(C(F)(F)F)c4)CC3)n2)cc1	42*	-11	-8	-11	18	0
C=CCn1c(N)c(C(=O)OC(C)CC)c2nc3ccccc3nc21 (stereo not given)	.	.	.	.	i	.
CCNC(=O)C1CCCN(C(=O)Cc2cccs2)CC1 (stereo not given)	.	.	.	.	23	.
CCOC(=O)c1ccc(S(=O)(=O)N2CCC(N3CCCCC3)CC2)cc1	-4	-2	47*	0	13	-3
Oc1ccc2ccccc2c1N=Nc1ccccn1	30	-5	-113	15	41*	23
CN(C)/N=C/C=C1\CC/C(=C\c2ccc(F)c(F)c2)C1=O	-2	-9	-76	-5	52*	5
CCCOc1ccc(/C=C2\SC(=S)N(CC3CCCO3)C2=O)cc1 (stereo not given)	13	-5	-11	-19	49*	-4
O=C(NNC(=O)c1nn(-c2ccc(F)cc2)ccc1=O)Nc1cccc(Cl)c1	-15	-5	10	6	10	-4
Cc1csc(N/N=C/c2ccccn2)n1	-1	83*	1	85*	-5	87*
COc1cccc(S(=O)(=O)N2C[C@H](O)COC[C@H]3O[C@@H](CC(=O)N4CCN(C)CC4)CC[C@@H]32)c1	.	.	.	.	15	.
CCCCNC(=O)C(NC(=O)c1ccc2ccccc2c1)C(=O)c1ccccc1 (stereo not given)	.	.	.	.	14	.
CC1=C(C#N)C(=O)N(C2CCS(=O)(=O)C2)C(=O)/C1=C\c1ccco1 (stereo not given)	54*	5	?	16	.	-175
SMILES	Apaf1 inhib	SENP7 inh	UBC13 inh	SENP8 block-1	SENP8 block-2	SENP6 inh
CCSc1nnc(NC(=O)c2ccccc2)s1	-4	40	1	29	-16	53*
Cc1nc2ccc(-c3nc4ccccc4[nH]3)cc2[nH]1	-17	49	7	16	-188	57*
NC(=S)N=Nc1c(O)cc(O)c2[nH]c(=O)ccc12	.	.	.	.	75*	.
COc1cccc(-c2nc(N3CCCCC3C)c3ccccc3n2)c1O (stereo not given)	12	9	-2	0	47*	-1
O=C(C[C@@H]1CC[C@H](NC(=O)Cc2ccccn2)[C@@H](CO)O1)NCCc1ccccc1	.	.	.	.	16	.
CCNC(=O)C1CCCN(C(=O)c2ccc(N(C)C)cc2)CC1 (stereo not given)	.	.	.	.	11	.
Nc1cc(C(=O)O)c(N)c2c1C(=O)c1ccccc1C2=O	30	11	-56	23	51*	59*
COc1cc(/C=N/N(C)C)ccc1OC(=O)c1ccco1	0	1	-4	-6	7	-7
Cc1cccc(C(=O)N2CCN(c3ccc([N+](=O)[O-])c(NCc4ccco4)c3)CC2)c1	17	0	-31	2	35	-8
CSc1ccc(CN2CCC2(C)C(=O)Nc2ccc3c(c2)OCO3)cc1 (stereo not given)	.	.	.	.	3	.
O=C(Nc1ccc([N+](=O)[O-])cc1)C(c1ccccc1)c1ccccc1	.	.	.	.	16	.
